Measurements from ChEMBL document CHEMBL3621126, “Difluoromethyl ketones: Potent inhibitors of wild type and carbamate-insensitive G119S mutant Anopheles gambiae acetylcholinesterase” (Bioorg Med Chem Lett, 2015).
≈ marks a conversion by molar mass, not a printed value.

Legend:
[1] = target: Acetylcholinesterase (Electrophorus electricus, UniProt O42275); assay: Inhibition of electric eel AChE
[2] = target: T1, Acetylcholinesterase (Homo sapiens, UniProt P22303); assay: Inhibition of recombinant human AChE after 60 mins by Ellman assay
[3] = Inhibition of Anopheles gambiae AChE G119S mutant after 10 mins by Ellman assay
[4] = target: T2, Acetylcholinesterase (Anopheles gambiae, UniProt Q869C3); assay: Inhibition of recombinant Anopheles gambiae wild type AChE after 60 mins by Ellman assay
[5] = Inhibition of recombinant Anopheles gambiae AChE G119S mutant after 60 mins by Ellman assay
[6] = target: T2, Acetylcholinesterase; assay: Inhibition of recombinant Anopheles gambiae wild type AChE after 10 mins by Ellman assay
[7] = target: T1, Acetylcholinesterase; assay: Inhibition of recombinant human AChE after 10 mins by Ellman assay
[8] = test system: Anopheles gambiae; assay: Insecticidal activity against Anopheles gambiae G3 assessed as torsal contact toxicity by measuring mortality at 1000 ug/mL after 24 hrs by filter paper based method; assay type: functional; settings: G3, 24 h
Method in brief: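 Adult susceptible G3 An. gambiae were tested by the WHO treated-paper tarsal contact protocol. Papers were treated with ethanolic compound solutions at 1000 µg/mL and dried overnight. Mosquitoes were exposed 1 h and mortality recorded after 24 h.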

[9] = target: Acetylcholinesterase (Anopheles gambiae) (UniProt Q869C3); assay: Inhibition of recombinant Anopheles gambiae wild type AChE by Ellman assay; settings: TDE = time-dependent effect
Method in brief: (§1)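 Modified Ellman assay in microtiter plates with recombinant enzymes (human AChE, wild-type or G119S Anopheles gambiae AChE). Inhibitor preincubated 10 or 60 min at 23 ± 1°C, pH 7.7, 0.1% (v/v) DMSO, before adding substrate. Ten inhibitor concentrations were run alongside inhibitor-free control wells. IC50 was taken from sigmoidal plots of residual activity (v/v0) vs [I].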

[10] = target: T1, Acetylcholinesterase; assay: Inhibition of recombinant human AChE by Ellman assay; settings: TDE = time-dependent effect; method in brief: as §1
[11] = Inhibition of recombinant Anopheles gambiae AChE G119S mutant after 1380 mins by Ellman assay
Method in brief: (§2)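 Recombinant G119S mutant An. gambiae AChE; modified Ellman assay in microtiter plates at 23 ± 1°C, pH 7.7, 0.1% (v/v) DMSO. Enzyme preincubated with inhibitor over a range of concentrations before substrate added; inhibitor-free controls flank 10 concentrations, right-hand control used for residual activity (v/v0). IC50 taken from sigmoidal plots of v/v0 versus [I].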

[12] = test system: Anopheles gambiae; assay: Insecticidal activity against Anopheles gambiae G3 assessed as mortality at 50 ng/insect after 24 hrs (reference value: 11 +/- 4%); assay type: functional
[13] = test system: Anopheles gambiae; assay: Insecticidal activity against Anopheles gambiae G3 assessed as fumigation mortality at 1000 ng/mL after 24 hrs by mason jar assay; assay type: functional; settings: G3, 24 h
Method in brief: (§3)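 Fumigation of adult G3 An. gambiae in a sealed 1 L vessel, with % mortality read after 24 h. Nominal concentration was calculated from the inhibitor mass delivered and the vessel volume.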

[14] = Inhibition of recombinant Anopheles gambiae AChE G119S mutant after 330 mins by Ellman assay; method in brief: as §2
[15] = test system: Anopheles gambiae; assay: Insecticidal activity against Anopheles gambiae G3 assessed as torsal contact toxicity by measuring mortality after 24 hrs by filter paper based method; assay type: functional; settings: G3, 24 h
Method in brief: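 Adult susceptible G3 An. gambiae were tested by the WHO treated-paper tarsal contact protocol. Papers were treated with ethanolic compound solutions and dried overnight. Mosquitoes were exposed 1 h and mortality recorded 24 h later.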

[16] = test system: Anopheles gambiae; assay: Insecticidal activity against Anopheles gambiae G3 assessed as mortality after 24 hrs; assay type: functional
[17] = test system: Anopheles gambiae; assay: Ratio of IC50 for recombinant Anopheles gambiae AChE G119S mutant to IC50 for recombinant wild type Anopheles gambiae AChE after 60 mins
[18] = test system: Anopheles gambiae; assay: Insecticidal activity against Anopheles gambiae G3 assessed as fumigation mortality at 10 ng/mL after 24 hrs by mason jar assay; assay type: functional; settings: G3, 24 h; method in brief: as §3

T1 sequence (P22303 whole entry): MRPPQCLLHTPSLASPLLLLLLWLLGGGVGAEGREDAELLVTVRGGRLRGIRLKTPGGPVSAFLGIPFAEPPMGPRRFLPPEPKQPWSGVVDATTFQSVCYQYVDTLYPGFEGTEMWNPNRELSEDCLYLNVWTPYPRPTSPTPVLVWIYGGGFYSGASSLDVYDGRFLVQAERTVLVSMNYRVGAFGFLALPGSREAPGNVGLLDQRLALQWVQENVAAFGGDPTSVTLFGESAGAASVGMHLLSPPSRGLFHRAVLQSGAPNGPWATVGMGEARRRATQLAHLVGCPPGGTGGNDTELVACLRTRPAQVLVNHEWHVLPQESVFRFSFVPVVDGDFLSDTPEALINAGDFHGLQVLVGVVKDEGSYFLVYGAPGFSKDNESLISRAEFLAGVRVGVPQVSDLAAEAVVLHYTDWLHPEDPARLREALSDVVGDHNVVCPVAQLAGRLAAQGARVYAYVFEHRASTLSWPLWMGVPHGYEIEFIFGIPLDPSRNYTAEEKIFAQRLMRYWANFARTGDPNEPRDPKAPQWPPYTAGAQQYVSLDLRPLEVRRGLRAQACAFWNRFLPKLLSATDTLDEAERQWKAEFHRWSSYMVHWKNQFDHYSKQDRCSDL
Sequence of Acetylcholinesterase (Anopheles gambiae) (Q869C3 39-737 limits assumed): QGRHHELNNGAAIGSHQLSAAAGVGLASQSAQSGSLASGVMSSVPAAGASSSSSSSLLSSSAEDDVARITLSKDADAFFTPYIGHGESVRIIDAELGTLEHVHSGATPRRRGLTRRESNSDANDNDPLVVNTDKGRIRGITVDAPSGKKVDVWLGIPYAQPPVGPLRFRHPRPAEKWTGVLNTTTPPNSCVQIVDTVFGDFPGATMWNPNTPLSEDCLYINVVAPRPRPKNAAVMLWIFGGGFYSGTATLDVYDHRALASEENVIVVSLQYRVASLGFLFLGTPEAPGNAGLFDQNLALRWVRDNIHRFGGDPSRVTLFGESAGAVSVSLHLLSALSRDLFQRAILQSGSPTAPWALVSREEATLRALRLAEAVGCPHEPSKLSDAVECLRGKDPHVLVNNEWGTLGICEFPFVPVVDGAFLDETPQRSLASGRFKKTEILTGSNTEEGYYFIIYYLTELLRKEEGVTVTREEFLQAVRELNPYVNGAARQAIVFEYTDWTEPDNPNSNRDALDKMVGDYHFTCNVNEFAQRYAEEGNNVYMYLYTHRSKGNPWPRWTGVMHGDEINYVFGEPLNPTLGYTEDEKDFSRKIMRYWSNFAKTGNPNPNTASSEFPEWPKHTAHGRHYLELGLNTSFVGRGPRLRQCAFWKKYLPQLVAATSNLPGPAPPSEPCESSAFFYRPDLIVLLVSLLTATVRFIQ
T2 sequence (Q869C3 whole entry): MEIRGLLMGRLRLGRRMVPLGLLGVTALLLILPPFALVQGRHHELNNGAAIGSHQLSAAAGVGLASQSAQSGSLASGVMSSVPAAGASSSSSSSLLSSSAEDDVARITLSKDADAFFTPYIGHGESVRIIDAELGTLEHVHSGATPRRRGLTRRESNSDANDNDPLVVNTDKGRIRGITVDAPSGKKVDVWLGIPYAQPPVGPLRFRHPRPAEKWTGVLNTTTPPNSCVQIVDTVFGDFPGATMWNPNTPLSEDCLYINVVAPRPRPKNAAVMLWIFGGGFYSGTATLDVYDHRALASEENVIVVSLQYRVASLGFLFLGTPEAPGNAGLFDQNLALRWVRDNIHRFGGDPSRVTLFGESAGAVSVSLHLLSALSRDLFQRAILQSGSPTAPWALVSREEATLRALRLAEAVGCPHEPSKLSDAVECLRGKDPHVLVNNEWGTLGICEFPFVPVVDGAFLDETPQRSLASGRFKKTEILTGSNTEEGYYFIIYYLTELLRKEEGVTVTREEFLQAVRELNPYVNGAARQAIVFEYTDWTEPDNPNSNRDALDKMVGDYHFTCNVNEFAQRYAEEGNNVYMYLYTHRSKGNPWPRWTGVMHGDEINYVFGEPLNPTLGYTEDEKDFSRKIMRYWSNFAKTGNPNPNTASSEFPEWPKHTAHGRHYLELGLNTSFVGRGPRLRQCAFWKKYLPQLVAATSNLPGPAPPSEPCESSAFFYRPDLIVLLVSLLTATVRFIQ
Sequence of Acetylcholinesterase (Electrophorus electricus, UniProt O42275) (O42275 whole entry): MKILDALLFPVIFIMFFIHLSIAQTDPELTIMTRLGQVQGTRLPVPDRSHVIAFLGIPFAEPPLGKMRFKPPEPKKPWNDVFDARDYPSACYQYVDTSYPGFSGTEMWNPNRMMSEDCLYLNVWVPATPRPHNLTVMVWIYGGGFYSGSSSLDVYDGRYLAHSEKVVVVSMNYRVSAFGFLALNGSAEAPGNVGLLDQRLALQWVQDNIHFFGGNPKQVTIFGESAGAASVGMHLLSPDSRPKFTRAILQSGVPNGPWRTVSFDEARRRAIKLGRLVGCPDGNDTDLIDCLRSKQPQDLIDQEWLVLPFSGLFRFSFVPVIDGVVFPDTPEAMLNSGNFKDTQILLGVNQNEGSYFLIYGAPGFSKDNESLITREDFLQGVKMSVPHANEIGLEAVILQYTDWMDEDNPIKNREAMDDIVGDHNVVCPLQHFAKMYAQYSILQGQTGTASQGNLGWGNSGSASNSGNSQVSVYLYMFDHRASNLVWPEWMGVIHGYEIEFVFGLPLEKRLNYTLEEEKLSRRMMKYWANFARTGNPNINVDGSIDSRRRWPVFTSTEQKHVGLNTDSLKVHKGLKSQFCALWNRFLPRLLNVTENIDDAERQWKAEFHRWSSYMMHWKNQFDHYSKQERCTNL

Compound	Ki [1]	IC50 [2]	IC50 [3]	IC50 [4]	IC50 [5]	IC50 [6]	IC50 [7]	mortality at 1000 µg/mL [8]	inhibition [9]	inhibition [10]	IC50 [11]	mortality [12]	mortality at 1 µg/mL [13]	IC50 [14]	LC50 [15]	LD50 [16]	Ratio IC50 [17]	mortality at 0.01 µg/mL [18]
CC(=O)C(F)(F)CCC(C)(C)C	1.6 nM																	
CC(C)n1cc(C(=O)CF)cn1		> 10000 nM	> 10000 nM	> 10000 nM	> 10000 nM	> 10000 nM	> 10000 nM	85%										
CC(C)Cn1cc(C(=O)C(F)F)cn1		11000 nM	> 10000 nM	3950 nM	> 10000 nM	3000 nM	9780 nM											
CC(C)(C)c1cccc(C(=O)C(F)F)c1							6.05 nM	20%										
C[Si](C)(C)c1cccc(C(=O)C(F)(F)F)c1		92.9 nM	> 10000 nM	257 nM	10100 nM	848 nM	285 nM	10%	tde	tde								
CCC(C)n1cc(C(=O)CF)cn1 (stereo not drawn)		18000 nM	> 10000 nM	2860 nM	> 10000 nM	2750 nM	16900 nM	65%										
CC(C)Cn1cc(C(=O)CF)cn1		> 10000 nM	> 10000 nM	> 10000 nM	> 10000 nM	> 10000 nM	> 10000 nM	20%										
CC(C)n1cc(C(=O)C(F)F)cn1		869 nM	8290 nM	430 nM	8380 nM	354 nM	802 nM	50%										
CCC(CC)n1cc(C(=O)C(F)F)cn1		35.2 nM	680 nM	1.22 nM	125 nM	1.01 nM	28.8 nM	0%			25.1 nM	21%	57%	36.7 nM				
CC(C)(C)c1cccc(C(=O)CF)c1			> 10000 nM					50%										
O=C(c1cnn(C2CCCC2)c1)C(F)F		244 nM	3220 nM	134 nM	3390 nM	106 nM	208 nM	0%										
CC(C)n1cc(C(=O)C(F)(F)F)cn1		121 nM	> 10000 nM	285 nM	> 10000 nM	142 nM	77.5 nM	20%	tde	tde								
CCCC(C)n1cc(C(=O)CF)cn1 (stereo not drawn)		17600 nM	> 10000 nM	3290 nM	> 10000 nM	3520 nM	24200 nM	20%										
CCCC(C)n1cc(C(=O)C(F)F)cn1 (stereo not drawn)		158 nM	797 nM	29.1 nM	297 nM	23.4 nM	149 nM	0%										
CCC(C)n1cc(C(=O)C(F)(F)F)cn1 (stereo not drawn)		8.84 nM	8180 nM	2.29 nM	2340 nM	2.47 nM	6.47 nM	30%	tde	tde								
CNC(=O)Oc1ccccc1OC(C)C [PROPOXUR]		590 nM	> 10000 nM	43.6 nM	> 10000 nM	182 nM	2300 nM	39%					0%		32 µg/mL (≈ 153 µM)	0.2 ng		
O=C(CF)c1cnn(C2CCCC2)c1		1310 nM	> 10000 nM	1540 nM	> 10000 nM	5860 nM	2500 nM	0%										
CCCC(C)n1cc(C(=O)C(F)(F)F)cn1 (stereo not drawn)		8.37 nM	19900 nM	2.06 nM	2000 nM	3.74 nM	7.15 nM	0%	tde	tde								
CCC(CC)n1cc(C(=O)C(F)(F)F)cn1		2.27 nM	> 10000 nM	0.68 nM	1730 nM	2.75 nM	3.77 nM	40%	tde	tde		65%	86%				2500	
COP(=O)(OC)OC=C(Cl)Cl [DICHLORVOS]			1650 nM	60.1 nM	300 nM	324 nM						83%						100%
CCC(CC)n1cc(C(=O)CF)cn1		5190 nM	2990 nM	337 nM	3000 nM	355 nM	5290 nM	85%					8%					
CC(C)(C)c1cccc(C(=O)C(F)(F)F)c1		5 nM	> 10000 nM	18.1 nM	20800 nM	53.4 nM	14.6 nM	8%	tde	tde								
CCC(C)n1cc(C(=O)C(F)F)cn1 (stereo not drawn)		85.9 nM	452 nM	25.2 nM	185 nM	26.3 nM	110 nM	50%										
O=C(c1cnn(C2CCCC2)c1)C(F)(F)F		6.11 nM	> 10000 nM	1.54 nM	3520 nM	2.87 nM	5.2 nM	40%	tde	tde								
CC(C)Cn1cc(C(=O)C(F)(F)F)cn1		678 nM	> 10000 nM	1040 nM	> 10000 nM	950 nM	591 nM		tde	tde								
